T cruzi inh – T. cruzi replication inhibition; T. cruzi beta-gal in NIH3T3, luminescence, 90 h; inhibition, % (concentration not given with the values); actives 1.4% (n = 300,000);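 active = mean inhibition across valid replicates above about 55%, limit read from the data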;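 also: signal also drops with host cell toxicity which is not excluded here; 0% = plate median of DMSO wells and 100% = zero luminescence signal; higher percent means less beta-gal luminescence so fewer parasites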
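Material: NIH/3T3 host cells with β-galactosidase reporter T. cruzi; Input: 5,000 host fibroblasts per well; Medium: DMEM, 2% fetal bovine serum; Compound: 50 nL DMSO compound solution per well; Schedule: 3 h host attachment, then at least 90 h co-culture; Detection: luminescent β-galactosidase signal after 60 min lysis.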
Mdm2 MdmX PPI – human Mdm2/MdmX binding inhibition. inhibition, % at 8 µM. SaOS-2 split-luciferase Mdm2/MdmX complementation, luminescence. actives 3% (n = 330,000). O15151+Q00987. AID 485346;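 active = inhibition of at least 50% at 8 µM in the primary screen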
SKKanGAS inh – SKKanGAS growth inhibition. actives 1.3% (n = 300,000). S. pyogenes SKKanGAS, kanamycin growth, BacTiter-Glo, 6 h. inhibition, % at 7.5 µM;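 active = mean replicate score, as percent of positive control median, at least 50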;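 also: strain carries kanamycin resistance gene driven by streptokinase promoter and grows in 40 µg/ml kanamycin; loss of luminescence reflects streptokinase promoter inhibition or plain growth inhibition; 0% = median of DMSO wells and 100% = positive control at its reference dose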
aSyn 5UTR inh – MLPCN primary screen, SNCA 5' untranslated region; alpha-synuclein 5'UTR reporter, inhibitor activity; actives 0.82% (n = 300,000); inhibition, % (tested at 7.5 µM); in the data active = inhibition above about 60%;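 also: H4 neuroglioblastoma cells stably carrying SNCA 5'UTR luciferase fusion; 0% = DMSO wells and 100% = positive control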
CSC inhib – blocks cancer stem cells | actives 1.1% (n = 300,000) | AID 2717 | cancer stem cell-like cells viability, luminescence | inhibition, % at 7.5 µM; in the data active = inhibition above about 75%; tested in HMLE shEcad cells
Mdm2-MdmX conf – human Mdm2/MdmX binding inhibition, confirmed | shares compounds with Mdm2 MdmX PPI | luminescent assay | inhibition, % at 8 µM | actives 55% (n = 10,000); in the data active = inhibition above about 40%
FLuc counter – counter-screen for Mdm2/MdmX inhibitors: full-length luciferase | shares compounds with Mdm2 MdmX PPI | SaOS-2 full-length luciferase counterscreen, luminescence | inhibition, % at 8 µM | actives 77% (n = 6,200);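 active = mean inhibition at 8 µM reaching about 37%, which flags the compound as non-specific, limit read from the data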;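 also: p53-null SaOS-2 cells with luciferase driven by a doxycycline-inducible promoter; compound on cells about two nights before reading with doxycycline added after day one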
Numbers without * were called inactive. In the library only some 5.4% were active in any assay of this set; here they are far more common.

`COc1ccc(OC)c(-c2nnc3n2N=C(c2ccc(OC(F)F)c(OCC4CC4)c2)CS3)c1` gave Mdm2 MdmX PPI 56.8*, CSC inhib 76.5*, Mdm2-MdmX conf 55.2* and FLuc counter 46.0*.
CCOc1cc(CN2CCCC(N3CCN(c4ccc(F)cc4)CC3)C2)ccc1OC (stereo not given) was read as T cruzi inh 50.5, Mdm2 MdmX PPI -22.9, SKKanGAS inh 0.0, aSyn 5UTR inh 28.6 and CSC inhib 15.0.
For COC(=O)C1=C(N)Oc2cc(N(C)C)ccc2C1c1ccccc1OC (stereo not given) the results were T cruzi inh 2.0, Mdm2 MdmX PPI 60.8*, SKKanGAS inh -18.4, aSyn 5UTR inh 82.8*, CSC inhib 41.4, Mdm2-MdmX conf 40.2* and FLuc counter 42.5*.
For Cc1cccc(NC(=O)Nc2cccc(C#N)c2)n1 the results were T cruzi inh 11.8, Mdm2 MdmX PPI 12.5, SKKanGAS inh -4.8, aSyn 5UTR inh -170.3 and CSC inhib 1.0.
Screening COc1ccc(/C=C2\SC(=S)N(CCCC(=O)Nc3ccc(C(=O)O)cc3)C2=O)cc1OC returned T cruzi inh -11.1, Mdm2 MdmX PPI 7.8, SKKanGAS inh 16.3, aSyn 5UTR inh 19.0 and CSC inhib 20.1.
Screening COc1ccc(Nc2oc(COc3ccccc3OC)nc2C#N)cc1 returned T cruzi inh 2.7, Mdm2 MdmX PPI 68.5*, SKKanGAS inh -5.8, aSyn 5UTR inh 98.3*, CSC inhib 1.3, Mdm2-MdmX conf 63.8* and FLuc counter 71.7*.
CC(C)CN(C(=O)CCC(=O)OCc1ccc(Cl)cc1Cl)c1c(N)n(CC(C)C)c(=O)[nH]c1=O was read as T cruzi inh -6.5, Mdm2 MdmX PPI 21.8, SKKanGAS inh -1.6, aSyn 5UTR inh 12.2 and CSC inhib -6.1.
Screening CC(C)[C@@]1(c2ccc(Cl)cc2)ON(c2ccccc2C(F)(F)F)C1=O returned Mdm2 MdmX PPI 75.0*, CSC inhib 29.1, Mdm2-MdmX conf 43.8* and FLuc counter 49.6*.
Screening O=c1ccc2ccc(OCCOc3cccc(Cl)c3)cc2o1 returned T cruzi inh 3.1, Mdm2 MdmX PPI -4.2, SKKanGAS inh 7.0, aSyn 5UTR inh -59.2 and CSC inhib 8.3.
Screening CCCCCCCCCCOC(=O)Cn1c(COc2ccccc2OC)[n+](C)c2ccccc21 returned T cruzi inh 49.6, Mdm2 MdmX PPI 99.8*, SKKanGAS inh 75.2*, aSyn 5UTR inh 80.6*, CSC inhib 93.2*, Mdm2-MdmX conf 89.4* and FLuc counter 16.3.
C=C1C(=O)O[C@@H]2[C@H]1[C@@H](OC(=O)/C(C)=C/C)C/C(C)=C\C(=O)/C=C(\C)[C@@H]2O was read as T cruzi inh -21.6, Mdm2 MdmX PPI 100.3*, SKKanGAS inh 4.5, aSyn 5UTR inh -310.9, CSC inhib 2.1, Mdm2-MdmX conf 83.4* and FLuc counter 51.4*.
For CCCN(CC(=O)Nc1ccccc1OC)C(=O)c1ccccn1 the results were Mdm2 MdmX PPI -5.6 and CSC inhib -9.3.
`CCCOc1ccc2c(c1)C(=NN=C(N)N)c1cc(OCCC)ccc1-2` gave T cruzi inh 39.0, Mdm2 MdmX PPI 95.8*, SKKanGAS inh 12.0, aSyn 5UTR inh -45.8, CSC inhib 111.6* and Mdm2-MdmX conf 33.9.
Screening Cc1ccc2c(c1)CCCN2C(=O)CCc1nc2ccccc2c(=O)[nH]1 returned Mdm2 MdmX PPI 53.2*, Mdm2-MdmX conf 59.6* and FLuc counter 49.0*.
For CN(C)S(=O)(=O)c1cccc(NC(=O)CSc2nc3c(cc2C#N)C(=O)CC(C)(C)C3)c1 the results were T cruzi inh -2.4, Mdm2 MdmX PPI 57.2*, SKKanGAS inh 5.6, aSyn 5UTR inh 28.1, CSC inhib inconclusive, Mdm2-MdmX conf 51.2* and FLuc counter 51.5*.
CC(NC(=O)Cn1cc(C(F)(F)F)ccc1=O)c1ccc(F)cc1 (stereo not given) was read as T cruzi inh 11.8, Mdm2 MdmX PPI 2.5, SKKanGAS inh -10.1, aSyn 5UTR inh 2.4 and CSC inhib -1.5.
Screening CCCCN(c1ccccc1)c1ncnc(N)c1[N+](=O)[O-] returned T cruzi inh 9.7, Mdm2 MdmX PPI 54.6*, SKKanGAS inh 1.2, aSyn 5UTR inh 16.0, CSC inhib -25.8, Mdm2-MdmX conf 83.2* and FLuc counter 51.7*.
`O=C(COC(=O)c1ccc([N+](=O)[O-])s1)NCc1ccccc1` gave T cruzi inh 18.4, Mdm2 MdmX PPI 6.3, SKKanGAS inh 3.0, aSyn 5UTR inh 22.2 and CSC inhib -1.4.
`CCN(CC)c1ccc(/C=N/Nc2nc(C)cc(=O)[nH]2)c(O)c1` gave T cruzi inh 42.3, Mdm2 MdmX PPI 63.7*, SKKanGAS inh 7.2, aSyn 5UTR inh 95.4*, CSC inhib 17.1, Mdm2-MdmX conf 80.4* and FLuc counter 22.4.
For COC(=O)c1ccc(C)c(NS(=O)(=O)c2ccc(OC)cc2)c1 the results were T cruzi inh -16.6, Mdm2 MdmX PPI 70.1*, SKKanGAS inh 5.2, aSyn 5UTR inh 81.9*, CSC inhib 55.9, Mdm2-MdmX conf 60.5* and FLuc counter 100.2*.
Cc1ccc(S(=O)(=O)CC(=O)N2CC(C)OC(C)C2)cc1 (stereo not given) was read as T cruzi inh -23.6, Mdm2 MdmX PPI 3.0, SKKanGAS inh -1.1, aSyn 5UTR inh 5.0 and CSC inhib -4.0.
`O=C(/C=C/c1ccc(O)cc1)c1ccccc1` gave T cruzi inh -1.4, Mdm2 MdmX PPI -38.0, SKKanGAS inh 33.1, aSyn 5UTR inh -118.3 and CSC inhib 38.5.
`NC(=O)[C@@H]1CC2(CC(c3cccc(NC(=O)CC(c4ccccc4)c4ccccc4)c3)=NO2)CN1C(=O)COc1ccc(Cl)cc1` (stereo not given in full) gave T cruzi inh 48.9, Mdm2 MdmX PPI 73.3*, SKKanGAS inh 31.0, aSyn 5UTR inh 27.0, CSC inhib 12.2, Mdm2-MdmX conf 42.3* and FLuc counter 80.2*.
For CCN(CC)S(=O)(=O)c1cccc(NC(=O)c2ccc(-n3nc(C)cc3C)cc2)c1 the results were T cruzi inh -8.4, Mdm2 MdmX PPI -1.6, SKKanGAS inh -2.7, aSyn 5UTR inh 5.9 and CSC inhib 1.2.
COc1ccc([C@H]2C(C(=O)O)=C[C@@H](C(C)(C)C)N2S(=O)(=O)c2ccccc2)cc1 was read as Mdm2 MdmX PPI 3.6 and CSC inhib 5.2.
`Cc1ccc(-c2nc(NC(=O)c3nn(C)cc3[N+](=O)[O-])sc2C)cc1C` gave T cruzi inh 64.1*, Mdm2 MdmX PPI 80.8*, SKKanGAS inh 23.3, aSyn 5UTR inh 17.9, Mdm2-MdmX conf 100.2* and FLuc counter 51.5*.
`CCc1ccc(Nc2n[n+](-c3ccccc3)c(-c3ccc(N(CC)CC)cc3)s2)cc1` gave T cruzi inh 57.8*, Mdm2 MdmX PPI 87.2*, SKKanGAS inh 7.0, aSyn 5UTR inh -19.4, CSC inhib 34.2, Mdm2-MdmX conf 52.8* and FLuc counter 44.0*.
`Cc1ccc2nc(/C(C#N)=C/c3ccc(O)c(O)c3)[nH]c2c1` gave T cruzi inh -21.6, Mdm2 MdmX PPI -0.1, SKKanGAS inh 22.2, aSyn 5UTR inh -221.6 and CSC inhib 40.0.

Screening results from PubChem BioAssay.
